Assays:
[1] = target: Mitogen-activated protein kinase 14 (Homo sapiens, UniProt Q16539); assay: Inhibition of human p38alpha after 60 mins
In short: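 Radiometric kinase assay measuring incorporation of γ-32P-ATP into biotinylated peptide substrate by human p38α (5 nM). 60 min at 30 °C, phosphoric acid stop, streptavidin capture, scintillation counting; background-subtracted IC50 versus no-inhibitor controls.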

[2] = test system: Blood; assay: Inhibition of LPS-induced TNFalpha production in human diluted whole blood at 1 uM after 2 hrs by ELISA; type: functional
[3] = test system: Blood; assay: Inhibition of LPS-induced TNFalpha production in human diluted whole blood after 2 hrs by ELISA; type: functional, tissue-based
[4] = test system: Blood; assay: Inhibition of LPS-induced TNFalpha production in human diluted whole blood at 0.3 uM after 2 hrs by ELISA; type: functional

Mitogen-activated protein kinase 14, sequence (Q16539 whole entry): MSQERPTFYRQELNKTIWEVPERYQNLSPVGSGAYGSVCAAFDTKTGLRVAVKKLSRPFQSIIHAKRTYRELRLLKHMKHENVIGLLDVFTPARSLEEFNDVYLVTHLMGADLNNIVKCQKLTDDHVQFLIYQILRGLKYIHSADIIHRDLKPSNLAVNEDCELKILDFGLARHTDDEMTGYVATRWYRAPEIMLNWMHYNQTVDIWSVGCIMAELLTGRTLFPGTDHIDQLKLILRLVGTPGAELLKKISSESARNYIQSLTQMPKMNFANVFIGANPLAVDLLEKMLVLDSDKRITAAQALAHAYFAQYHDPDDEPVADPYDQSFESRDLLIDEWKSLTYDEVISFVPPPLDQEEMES

Row | SMILES | IC50 [1] [nM] | inhibition at 1 µM [2] [%] | IC50 [3] [nM] | inhibition at 0.3 µM [4] [%]
1 | COc1ccc(C(=O)C(=O)N(C)C)cc1C(=O)N1CCC(Cc2ccc(F)cc2)CC1 | 945 | 17 |  | 
2 | COc1cc2[nH]cc(C(=O)C(=O)N(C)C)c2cc1C(=O)N1CCC(Cc2ccc(F)cc2)CC1 | 10 |  | 30 | 
3 | CN(C)C(=O)C(=O)c1ccc2c(c1)C=C(C(=O)N1CCC(Cc3ccc(F)cc3)CC1)C(C(F)(F)F)O2 (centres undefined) | > 10000 |  |  | 
4 | CN(C)C(=O)C(=O)c1c[nH]c2cc(Cl)c(C(=O)N3CCC(Cc4ccc(F)cc4)CC3)cc12 | 18 |  | 100 | 
5 | CN(C)C(=O)C(=O)c1nn(C)c2cc(Cl)c(C(=O)N3CCC(Cc4ccc(F)cc4)CC3)cc12 | 100 |  |  | 26
6 | COc1nc2[nH]cc(C(=O)C(=O)N(C)C)c2cc1C(=O)N1CCC(Cc2ccc(F)cc2)CC1 | 60 |  | 48 | 
7 | COc1cc2occ(C(=O)C(=O)N(C)C)c2cc1C(=O)N1CCC(Cc2ccc(F)cc2)CC1 | 600 | 10 |  | 
8 | Cc1[nH]c2ccc(C(=O)C(=O)N(C)C)cc2c1C(=O)N1CCC(Cc2ccc(F)cc2)CC1 | 90 |  |  | 
